{"data": "Measured values pooled from the literature", "target": "Inhibitor of nuclear factor kappa-B kinase subunit beta (IKBKB, Homo sapiens, UniProt O14920)", "Sequence (O14920 1-756, as in one of the studies)": "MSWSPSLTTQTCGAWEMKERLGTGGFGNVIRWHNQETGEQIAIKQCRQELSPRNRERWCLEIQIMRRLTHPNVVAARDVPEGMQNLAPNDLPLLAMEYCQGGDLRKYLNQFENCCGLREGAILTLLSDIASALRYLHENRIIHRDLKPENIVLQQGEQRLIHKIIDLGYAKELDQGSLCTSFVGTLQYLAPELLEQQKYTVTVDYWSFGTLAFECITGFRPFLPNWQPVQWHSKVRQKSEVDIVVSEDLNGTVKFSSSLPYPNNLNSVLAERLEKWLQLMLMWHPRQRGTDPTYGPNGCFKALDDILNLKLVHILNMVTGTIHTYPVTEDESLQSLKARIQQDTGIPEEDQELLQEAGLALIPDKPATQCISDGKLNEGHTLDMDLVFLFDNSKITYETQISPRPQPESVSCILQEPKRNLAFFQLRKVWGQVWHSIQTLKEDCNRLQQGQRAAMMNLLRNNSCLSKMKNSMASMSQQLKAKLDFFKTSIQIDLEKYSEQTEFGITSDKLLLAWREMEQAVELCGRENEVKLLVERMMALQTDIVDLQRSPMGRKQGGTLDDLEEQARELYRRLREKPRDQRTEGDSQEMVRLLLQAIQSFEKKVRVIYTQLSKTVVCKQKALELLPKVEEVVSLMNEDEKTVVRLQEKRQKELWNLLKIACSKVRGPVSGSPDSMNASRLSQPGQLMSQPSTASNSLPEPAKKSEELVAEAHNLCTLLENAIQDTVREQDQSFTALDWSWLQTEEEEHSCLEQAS", "note": "Each line is one published result; the experiments were not run side by side."}
{"Compound": "O=C(NCCCN1CCOCC1)c1ccc(Nc2nccc(-c3cc4ccccc4s3)n2)cc1", "assay": "binding, competition with immobilised ligand", "conditions": "1 µM", "remaining binding": "5.1%"}
{"Compound": "CN(C)c1ncc(F)c(-c2cnn3ncccc23)n1", "assay": "binding, competition with immobilised ligand", "conditions": "1 µM", "remaining binding": "80%"}
{"Compound": "Cc1c(NC(=O)c2cc(C(N)=O)nc3cc(F)ccc23)c(C(F)(F)F)nn1Cc1ccc(C(C)(C)C)cc1", "assay": "cell-free assay, competition with immobilised ligand", "conditions": "1 µM", "remaining binding": "100%"}
{"Compound": "C[C@@H]1CN(c2ccc3ncc(-c4ccc5[nH]nc(C6CC6)c5c4)n3n2)C[C@H](C)O1", "assay": "binding, competition with immobilised ligand", "conditions": "50 nM", "remaining binding": "88%"}
{"Compound": "CNC(=O)Nc1ccc2c(c1)CC[C@@]21OC(=O)N(CC(=O)N(Cc2ccc(F)cc2)[C@@H](C)C(F)(F)F)C1=O", "assay": "cell-free assay, competition with immobilised ligand", "conditions": "1 µM", "remaining binding": "83%"}
{"Compound": "CN(c1nccc(-c2cnn3ncccc23)n1)C1CC1", "assay": "binding", "conditions": "1 µM", "remaining binding": "100%"}
{"Compound": "COc1cnc(Nc2cccc(S(N)(=O)=O)c2)nc1N1CCN(c2ccccc2)C(=O)C1", "assay": "binding, competition with immobilised ligand", "conditions": "1 µM", "remaining binding": "93%"}
{"Compound": "O=C(Nc1c[nH]nc1C(=O)NC1CCNCC1)c1cc(F)cc(F)c1", "assay": "binding, competition with immobilised ligand", "conditions": "1 µM", "remaining binding": "100%"}
{"Compound": "O=C(c1ccc(Nc2ncc(Cl)c(-c3ccc(Cl)s3)n2)cc1)N1CCC(N2CCCC2)CC1", "assay": "binding, competition with immobilised ligand", "conditions": "1 µM", "remaining binding": "0.6%"}
{"Compound": "N#Cc1ccccc1CSc1nnc2c(n1)[nH]c1ccccc12", "assay": "binding, competition with immobilised ligand", "conditions": "10 µM", "remaining binding": "100%"}
{"Compound": "N[C@@H]1CCN(c2nccc(-c3cnn4ncccc34)n2)C1", "assay": "binding, competition with immobilised ligand", "conditions": "1 µM", "remaining binding": "100%"}
{"Compound": "CCCCN(CCCC)C(=O)CN1C[C@H](c2cc(OC)c3c(c2)OCO3)[C@@H](C(=O)O)[C@@H]1CC(C)(C)CCC", "assay": "cell-free assay, competition with immobilised ligand", "conditions": "1 µM", "remaining binding": "81.5%"}
{"Compound": "COc1ccnn2ncc(-c3ccnc(N(C)C)n3)c12", "assay": "binding, competition with immobilised ligand", "conditions": "1 µM", "remaining binding": "98%"}
{"Compound": "C=CC(=O)N1CCC(C(=O)NCC(=O)N2CCN(c3nc(-c4cnc(N)nc4C(F)F)nc(N4CCOCC4)n3)CC2)CC1", "assay": "binding, competition with immobilised ligand", "conditions": "1 µM", "remaining binding": "73%"}
{"Compound": "C[C@@H]1CCN(c2nccc(-c3cnn4ncccc34)n2)C1", "assay": "binding, competition with immobilised ligand", "conditions": "1 µM", "remaining binding": "77%"}
{"Compound": "COc1ncc2cc3ccccc3nc2c1C#N", "assay": "cell-free assay, competition with immobilised ligand", "conditions": "5 µM", "remaining binding": "96%"}
{"Compound": "F[C@@H]1CCN(c2nccc(-c3cnn4ncccc34)n2)C1", "assay": "binding, competition with immobilised ligand", "conditions": "1 µM", "remaining binding": "100%"}
{"Compound": "CS(=O)(=O)c1cc(C2(NC(=O)c3cncc4c3cnn4-c3ccc(F)cc3)CC2)ccn1", "assay": "cell-free assay, competition with immobilised ligand", "conditions": "1 µM", "remaining binding": "100%"}
{"Compound": "CCN1CCN(Cc2ccc(C(=O)Nc3ccc(C)c(Oc4ccc5c(c4)CC(=O)N5)c3)cc2C(F)(F)F)CC1", "assay": "binding, competition with immobilised ligand", "conditions": "1 µM", "remaining binding": "100%"}
{"Compound": "CCCOc1ccc([C@H]2[C@H](C(=O)O)[C@@H](c3ccc4c(c3)OCO4)CN2CC(=O)Nc2c(CC)cccc2CC)cc1", "assay": "cell-free assay, competition with immobilised ligand", "conditions": "1 µM", "remaining binding": "77%"}
{"Compound": "CN(C)c1nccc(-c2cnc3ncccn23)n1", "assay": "binding, competition with immobilised ligand", "conditions": "1 µM", "remaining binding": "67%"}
{"Compound": "C[C@@]1(Cc2ccc(C#N)cc2)C(=O)N(c2cc(Cl)cc(Cl)c2)c2ncc(C(=O)NC3(c4nc(C5CCC5)no4)CC3)n21", "assay": "cell-free assay, competition with immobilised ligand", "conditions": "1 µM", "remaining binding": "100%"}
{"Compound": "Cc1cnc(Nc2ccc(C(=O)N3CCC(N4CCCC4)CC3)cc2)nc1-c1cc2ccccc2s1", "assay": "binding, competition with immobilised ligand", "conditions": "1 µM", "remaining binding": "0%"}
{"Compound": "Nc1ncc2c(n1)-c1c([nH]c3ccc(C#CC4CC4)cc13)CCCC2", "assay": "binding, competition with immobilised ligand", "conditions": "1 µM", "remaining binding": "100%"}
{"Compound": "CSc1cccnc1N1CCN(Cc2nc3ccccc3[nH]2)CC1", "assay": "cell-free assay, competition with immobilised ligand", "conditions": "1 µM", "remaining binding": "86%"}
